Counter-ions that a name gives are not always drawn.
What was measured:
T47D = assay: In vitro concentration required to kill 50% of T47D human breast ductal carcinoma cell line; type: functional, cell-based
Summary of the method: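 T47D is a PSA-nonsecreting human breast ductal carcinoma line, used as a control for PSA-secreting LNCaP cells. Compounds were tested in cell culture. EC50 is the dose that kills 50% of the tumor cells.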

COLO 320 = assay: In vitro concentration required to kill 50% of COLO 320 human colorectal carcinoma cell line; type: functional, cell-based
Summary of the method: (§1)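 Cell-kill assay in culture. LNCaP is a PSA-secreting human prostate cancer line. Colo320 is a PSA-nonsecreting human colorectal carcinoma line, used as the non-PSA control. EC50 is the compound dose that kills 50% of the tumor cells.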

LNCaP [1] = assay: Percent tumor weight reduction after intraperitoneal injection of conjugate dose to nude mice bearing LNCaP tumor xenografts; type: functional, Mus musculus
Summary of the method: (§2)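 Nude mice bearing human prostate LNCaP (PSA-secreting) xenografts were given the conjugate intraperitoneally for 5 consecutive days and followed over six weeks. Serum PSA, tumor weight and body weight were measured at study end. Results are percent relative to vehicle-treated controls, with P values.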

[2] = Percent PSA reduction after intraperitoneal injection of conjugate dose to nude mice bearing LNCaP tumor xenografts; type: functional, Mus musculus; summary of the method: as §2
Mus musculus [3] = assay: Maximum nonlethal drug dose administered intraperitoneally to non tumor bearing nude mice; type: functional
Summary of the method: (§3)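 Nontumor-bearing nude mice were dosed intraperitoneally once daily for 5 consecutive days. MTD is the maximum dose that could be given on this schedule without lethality. P values are reported.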

LNCaP [4] = assay: In vitro concentration required to kill 50% of LNCaP human prostate cancer cell line; type: functional, cell-based; summary of the method: as §1
Mus musculus [5] = assay: Intraperitoneal dose administered to non tumor bearing nude mice; type: functional; summary of the method: as §3
PSA = assay: Time required for PSA to hydrolyze 50% compound at a molar ratio of 1:100; type: ADME; settings: PSA (enzyme)
Summary of the method: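 Conjugate and purified human PSA were mixed at a 100:1 molar ratio (substrate:enzyme) in 50 mM Tris·HCl and 140 mM NaCl, pH 7.4. Samples were incubated at 37 °C for 0, 30, 60, 120, 180 or 240 min. T1/2 is the time to 50% cleavage.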

Question: With `CC[C@]1(O)C[C@@H]2CN(CCc3c([nH]c4ccccc34)[C@@](C(=O)OC)(c3cc4c(cc3OC)N(C)C3C45CCN4CC=C[C@](CC)(C45)[C@@H](O)[C@]3(O)C(=O)OC)C2)C1` (some centres not stated) as the compound, how does the EC50 (T47D) read?
Answer: Its EC50 is 150 nM.

Question: And the EC50 (COLO 320)?
Answer: The EC50 was 200 nM.

Question: And the Weight reduction (LNCaP [1])?
Answer: Its Weight reduction is 16%.

Question: What about the Reduction [2] of the same compound?
Answer: The Reduction was 14%.

Question: What about the MTD (Mus musculus [3]) of the same compound?
Answer: Its MTD is 0.26 µM/kg.

Question: What about the EC50 (LNCaP [4]) of the same compound?
Answer: Its EC50 is 100 nM.

Question: What about the Dose (Mus musculus [5]) of the same compound?
Answer: The Dose was 0.26 µM/kg.

Question: Which EC50 (COLO 320) does the source give for `CC[C@]1(O)C[C@@H]2CN(CCc3c([nH]c4ccccc34)[C@@](C(=O)OC)(c3cc4c(cc3OC)N(C)C3C45CCN4CC=C[C@](CC)(C45)[C@@H](OC(=O)CN)[C@]3(O)C(=O)OC)C2)C1` (some centres not stated) here?
Answer: The EC50 was 1800 nM.

Question: What about the EC50 (LNCaP [4]) of the same compound?
Answer: The EC50 was 300 nM.

Question: Which results are given for `CC[C@]1(O)C[C@@H]2CN(CCc3c([nH]c4ccccc34)[C@@](C(=O)OC)(c3cc4c(cc3OC)N(C)C3C45CCN4CC=C[C@](CC)(C45)[C@@H](OC(=O)[C@@H](N)CC(C)C)[C@]3(O)C(=O)OC)C2)C1` (some centres not stated)?
Answer: EC50 (COLO 320): 6000 nM; EC50 (LNCaP [4]): 4000 nM

Question: What does the source list for `CC[C@]1(O)C[C@@H]2CN(CCc3c([nH]c4ccccc34)[C@@](C(=O)OC)(c3cc4c(cc3OC)N(C)C3C45CCN4CC=C[C@](CC)(C45)[C@@H](OC(=O)C4CCCN4)[C@]3(O)C(=O)OC)C2)C1.O=C(O)C(F)(F)F` (some centres not stated)?
Answer: EC50 (T47D): 1600 nM; EC50 (COLO 320): 3000 nM; Weight reduction (LNCaP [1]): 60%; Reduction [2]: 33%; MTD (Mus musculus [3]): 4.6 µM/kg; EC50 (LNCaP [4]): 1000 nM; Dose (Mus musculus [5]): 4.6 µM/kg

Question: Which EC50 (COLO 320) does the source give for `CC[C@]1(O)C[C@@H]2CN(CCc3c([nH]c4ccccc34)[C@@](C(=O)OC)(c3cc4c(cc3OC)N(C)C3C45CCN4CC=C[C@](CC)(C45)[C@@H](OC(=O)[C@H](CC(C)C)NC(=O)[C@H](CO)NC(=O)[C@H](CCC(N)=O)NC(=O)C(NC(=O)[C@H](CO)NC(=O)[C@H](CO)NC(=O)[C@H]4CC(O)CN4C(C)=O)C4CCCCC4)[C@]3(O)C(=O)OC)C2)C1.O=C(O)C(F)(F)F` (some centres not stated) here?
Answer: The EC50 was 87000 nM.

Question: What about the half-life (PSA) of the same compound?
Answer: Its half-life is 35 min.

Question: And the EC50 (LNCaP [4])?
Answer: Its EC50 is 40000 nM.

Question: For `CC[C@]1(O)C[C@@H]2CN(CCc3c([nH]c4ccccc34)[C@@](C(=O)OC)(c3cc4c(cc3OC)N(C)[C@H]3[C@@](O)(C(=O)OC)[C@H](OC(C)=O)[C@]5(CC)C=CCN6CC[C@]43[C@@H]65)C2)C1` [VINBLASTINE SULFATE], which EC50 (LNCaP [4]) is on record?
Answer: The EC50 was 500 nM.

Reference: ChEMBL document CHEMBL1135593, “Design and synthesis of a pro-drug of vinblastine targeted at treatment of prostate cancer with enhanced efficacy and reduced systemic toxicity” (J Med Chem, 2002)
